# Activity calls are given as the source filed them. No cut-off for these calls is given here.
# Assays:
# HCC1806 [1] = assay: Cytotoxicity against human HCC1806 cells assessed as reduction in cell viability incubated for 3 days by cell-titer-Glo reagent based assay; format: functional; conditions: for IC50: HCC1806, 72 h
# How it was run: (§1)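 Viability by CellTiter-Glo (ATP read-out). Cells plated at 3 × 10³/well in 384-well format overnight, then exposed to compound over a range (0.125–20 µM for initial series) for 3 d in RPMI 1640 with 10% FBS at 37°C, 5% CO₂. IC₅₀ fitted from dose–response curve.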
# HCC38 = assay: Cytotoxicity against human HCC38 cells assessed as reduction in cell viability incubated for 3 days by cell-titer-Glo reagent based assay; format: functional; conditions: for IC50: HCC38, 72 h; how it was run: as §1
# HCC1143 = assay: Cytotoxicity against human HCC1143 cells assessed as reduction in cell viability incubated for 3 days by cell-titer-Glo reagent based assay; format: functional; conditions: for IC50: HCC1143, 72 h; how it was run: as §1
# HEK-293T [2] = assay: Increase in CHOP expression in HEK293T cells stably transfected with luciferase gene at 10 uM incubated for 24 hrs by luciferase reporter gene assay; format: functional, Homo sapiens
# How it was run: (§2)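 HEK293T cells stably carrying CHOP-, ERSE- or UPRE-luciferase reporters plated 7 × 10³/well in 384-well plates, after 16 h given compound (10 µM), tunicamycin 1 µg/mL or DMSO for 24 h; luciferase by Bright-Glo. Means of 4 replicate wells, representative of 3 experiments.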
# HEK293 = assay: Increase in CHOP mRNA expression in HEK293 cells at 10 uM incubated for 24 hrs by qRT-PCR method; format: functional, Homo sapiens
# How it was run: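 HEK293 cells given 10 µM compound or DMSO for 24 h; CHOP mRNA by qRT-PCR. Means of 3 replicate wells, 3 independent experiments, Student's t-test vs control.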
# HCC1806 [3] = assay: Cytotoxicity against human HCC1806 cells assessed as reduction in cell viability at 5 uM incubated for 48 hrs in presence of control siRNA by cell-titer-Glo reagent based assay; format: functional
# How it was run: (§3)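 HCC-1806 cells in serum-free RPMI transfected with 20 nM CHOP or scrambled siRNA by lipofection; after 6 h medium replaced with 10% FBS RPMI and compound (5 µM) or DMSO added for 48 h in 96-well format. Viability by CellTiter-Glo; 3 independent experiments, Student's t-test vs DMSO.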
# HCC1806 [4] = assay: Increase in Bim mRNA expression in human HCC1806 cells at 10 uM by RT-PCR method; format: functional, cell-based; conditions: TDE = time-dependent effect
# How it was run: (§4)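 HCC-1806 cells treated with 10 µM over a time course; ATF4, GADD34 or Bim mRNA by qRT-PCR. Means of 4 replicate wells, representative of 3 experiments, Student's t-test vs DMSO-treated cells.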
# HCC1806 [5] = assay: Increase in CHOP mRNA expression in human HCC1806 cells incubated for 8 hrs by qRT-PCR method; format: functional, cell-based
# How it was run: (§5)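 HCC-1806 cells (4 × 10⁵/well, 6-well) treated at a series of concentrations for 8 h; total RNA by TRIzol, 2 µg reverse transcribed, CHOP mRNA by qRT-PCR. Means of 4 replicate wells, 3 experiments, t-test vs DMSO.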
# HCC1806 [6] = assay: Induction of apoptosis in human HCC1806 cells assessed as reduction in cell number at 10 uM incubated for 24 hrs by live-cell phase-contrast microscopy; format: functional, cell-based
# How it was run: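 Near-confluent HCC-1806 cultures treated with 10 µM compound or DMSO for 24 h, then imaged by live-cell phase-contrast microscopy at 10× magnification.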
# HCC1806 [7] = assay: Increase in XBP1 mRNA splicing in human HCC1806 cells at 10 uM incubated for 24 hrs by RT-PCR method (reference value: 11%); format: functional
# How it was run: (§6)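 HCC-1806 cells given 10 µM compound or tunicamycin 1 µg/mL over a time course; XBP1 RT-PCR products resolved on agarose gel, GAPDH internal control. Spliced fraction by densitometry as XBP1s/(XBP1s+XBP1u) × 100%; 3 experiments.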
# HCC1806 [8] = assay: Increase in CHOP mRNA expression in human HCC1806 cells at 5 uM in presence of control siRNA incubated for 48 hrs by qRT-PCR method; format: functional, cell-based
# How it was run: (§7)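 HCC-1806 cells transfected with CHOP or scrambled siRNA; 6 h later treated with 5 µM compound or DMSO for 48 h. CHOP mRNA by RT-PCR with GAPDH as internal control; 3 independent experiments.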
# HCC1806 [9] = assay: Increase in CHOP mRNA expression in human HCC1806 cells at 5 uM in presence of CHOP siRNA incubated for 48 hrs by qRT-PCR method; format: functional, cell-based; how it was run: as §7
# HCC1806 [10] = assay: Increase in CHOP mRNA expression in human HCC1806 cells at 10 uM by qRT-PCR method; format: functional, cell-based; conditions: TDE = time-dependent effect
# How it was run: (§8)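 HCC-1806 cells (4 × 10⁵/well) exposed to 10 µM over a time course; CHOP mRNA by qRT-PCR after TRIzol extraction and reverse transcription of 2 µg RNA. Means of 4 replicate wells, 3 experiments, t-test vs 0 h.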
# HEK-293T [11] = assay: Increase in ERSE-mediated luciferase expression in HEK293T cells stably transfected with ERSE-luciferase gene at 10 uM incubated for 24 hrs by luciferase reporter gene assay; format: functional, cell-based; conditions: Homo sapiens; how it was run: as §2
# HCC1806 [12] = assay: Increase in CHOP protein expression in human HCC1806 cells at 10 uM incubated for 2 and 24 hrs by Western blotting method; format: functional, cell-based; conditions: in the assay text read “4 and 24 hrs” for “2 and 24 hrs”
# How it was run: (§9)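 HCC-1806 cells (8 × 10⁵ per 60-mm dish) treated with 10 µM for the indicated times, lysed in buffer with EDTA and phosphatase inhibitors; 20 µg protein on 7% SDS-PAGE, PVDF transfer, primary then HRP secondary antibodies (1:3000). α-Tubulin loading control; representative of 3 experiments.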
# HCC1806 [13] = assay: Increase in eIF2alpha phosphorylation in human HCC1806 cells at 10 uM incubated for 1 to 24 hrs by Western blotting method; format: functional, cell-based; how it was run: as §9
# HCC1806 [14] = assay: Reduction in Bcl-2 protein expression in human HCC1806 cells at 10 uM incubated for 2 to 24 hrs by Western blotting method; format: functional, cell-based; how it was run: as §9
# HCC1806 [15] = assay: Induction of apoptosis in human HCC1806 cells assessed as increase in caspase-3 cleavage at 10 uM incubated for 8 and 24 hrs by Western blotting method; format: functional, cell-based; how it was run: as §9
# HCC1806 [16] = assay: Reduction in ATF4 protein in human HCC1806 cells at 10 uM incubated for 2 to 8 hrs by Western blotting method; format: functional, cell-based; how it was run: as §9
# HCC1806 [17] = assay: Increase in XBP1 mRNA splicing in human HCC1806 cells at 10 uM incubated for 8 hrs by RT-PCR method (reference value: 11%); format: functional; how it was run: as §6
# HCC1806 [18] = assay: Increase in ATF4 protein in human HCC1806 cells at 10 uM incubated for 2 to 8 hrs by Western blotting method; format: functional, cell-based; how it was run: as §9
# HCC1806 [19] = assay: Increase in CHOP mRNA expression in human HCC1806 cells incubated for 8 hrs by qRT-PCR method relative to control; format: functional; how it was run: as §5
# HCC1806 [20] = assay: Increase in ATF4 mRNA expression in human HCC1806 cells at 10 uM incubated for 2 to 8 hrs by qRT-PCR method; format: functional, cell-based; how it was run: as §4
# HCC1806 [21] = assay: Increase in CHOP mRNA expression in human HCC1806 cells at 10 uM by qRT-PCR method relative to control; format: functional; how it was run: as §8
# HCC1806 [22] = assay: Increase in cleaved caspase-4 protein expression in human HCC1806 cells at 10 uM incubated for 8 to 24 hrs by Western blotting method; format: functional, cell-based; how it was run: as §9
# HCC1806 [23] = assay: Cytotoxicity against human HCC1806 cells assessed as reduction in cell viability at 5 uM incubated for 48 hrs in presence of CHOP siRNA by cell-titer-Glo reagent based assay; format: functional; how it was run: as §3
# HCC1806 [24] = assay: Reduction in eIF2alpha phosphorylation in human HCC1806 cells at 10 uM incubated for 1 to 24 hrs by Western blotting method; format: functional, cell-based; how it was run: as §9
# HCC1806 [25] = assay: Increase in XBP1 mRNA splicing in human HCC1806 cells at 10 uM incubated for 4 hrs by RT-PCR method (reference value: 11%); format: functional; how it was run: as §6
# HCC1806 [26] = assay: Increase in XBP1 mRNA splicing in human HCC1806 cells at 10 uM incubated for 2 hrs by RT-PCR method (reference value: 11%); format: functional; how it was run: as §6
# MCF7 = assay: Cytotoxicity against human MCF7 cells assessed as reduction in cell viability incubated for 3 days by cell-titer-Glo reagent based assay; format: functional
# How it was run: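 HCC-1806 and MCF7 cells exposed to compound for 3 d, viability read by CellTiter-Glo kit; means of 4 replicate wells, representative of 3 independent experiments.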
# HEK-293T [27] = assay: Increase in UPRE-mediated luciferase expression in HEK293T cells stably transfected with UPRE-luciferase gene at 10 uM incubated for 24 hrs by luciferase reporter gene assay relative to control; format: functional, Homo sapiens; how it was run: as §2
# HCC1806 [28] = assay: Increase in GADD34 mRNA expression in human HCC1806 cells at 10 uM incubated for 2 to 24 hrs by qRT-PCR method; format: functional, cell-based; conditions: TDE = time-dependent effect; how it was run: as §4
smiles,measurement,setting,value
Cc1ccc(NC(=O)c2ccc([N+](=O)[O-])o2)cc1,IC50,HCC1806 [1],6.7 µM
Cc1cccc(NC(=O)c2ccc([N+](=O)[O-])o2)c1C,IC50,HCC1806 [1],9.7 µM
Cc1cc(NC(=O)c2ccc([N+](=O)[O-])o2)c(C)cc1I,IC50,HCC1806 [1],3 µM
O=C(Nc1ccc(N2CCOCC2)c(Cl)c1)c1ccc([N+](=O)[O-])o1,IC50,HCC38,2 µM
same,IC50,HCC1143,2.5 µM
same,IC50,HCC1806 [1],2.6 µM
O=C(Nc1ccc(N2CCN(Cc3ccccc3F)CC2)cc1)c1ccc([N+](=O)[O-])o1,IC50,HCC38,1.9 µM
same,IC50,HCC1143,3.8 µM
same,IC50,HCC1806 [1],3 µM
O=C(Nc1ccc(N2CCCCC2)c(F)c1)c1ccco1,IC50,HCC1806 [1],> 40 µM
CCc1cc(I)ccc1NC(=O)c1ccc([N+](=O)[O-])o1,IC50,HCC1806 [1],5.5 µM
COc1ccc(Cl)cc1NC(=O)c1ccc([N+](=O)[O-])o1,IC50,HCC1806 [1],7 µM
O=C(Nc1cc(Cl)ccc1Cl)c1ccc([N+](=O)[O-])o1,IC50,HCC1806 [1],8.6 µM
O=C(Nc1ccc(I)cc1)c1ccc([N+](=O)[O-])o1,fold change (FC),HEK-293T [2],24
same,Activity,HCC38,Dose-dependent effect
same,IC50,HCC38,8.7 µM
same,fold change (FC),HEK293,30
same,Activity,HCC1143,Dose-dependent effect
same,IC50,HCC1143,9.5 µM
same,Activity,HCC1806 [1],Dose-dependent effect
same,IC50,HCC1806 [1],6.2 µM
CC1CCN(c2ccc(NC(=O)c3ccc([N+](=O)[O-])o3)cc2)CC1,Activity,HCC1806 [3],Active
same,Activity,HCC1806 [4],tde
same,Activity,HCC1806 [5],Dose-dependent effect
same,Activity,HCC1806 [6],Active
same,Activity,HCC1806 [7],15.3%
same,Activity,HCC1806 [8],Active
same,Activity,HCC1806 [9],Active
same,Activity,HCC1806 [10],tde
same,Activity,HEK-293T [11],inactive
same,Activity,HCC1806 [12],Active
same,Activity,HCC1806 [13],Active
same,Activity,HCC1806 [14],Active
same,Activity,HCC1806 [15],Active
same,Activity,HCC1806 [16],Active
same,IC50,HCC38,2.5 µM
same,Activity,HCC1806 [17],14.2%
same,Activity,HCC1806 [18],Active
same,IC50,HCC1143,2.1 µM
same,fold change (FC),HCC1806 [19],9
same,Activity,HCC1806 [20],Active
same,fold change (FC),HCC1806 [21],9
same,Activity,HCC1806 [22],Active
same,Activity,HCC1806 [23],inactive
same,Activity,HCC1806 [24],Active
same,Activity,HCC1806 [25],16.4%
same,Activity,HCC1806 [1],Dose-dependent effect
same,IC50,HCC1806 [1],2.8 µM
same,Activity,HCC1806 [26],19.6%
same,Activity,MCF7,Dose-dependent effect
same,fold change (FC),HEK-293T [27],< 2
same,Activity,HCC1806 [28],tde
